The values below come from ChEMBL document CHEMBL3045256, “Design, synthesis, structure, and acaricidal/insecticidal activity of novel spirocyclic tetronic acid derivatives containing an oxalyl moiety” (2011).

Molecules are shown by their SMILES.

Format in all cases: functional
In experiment [1] the test system is Tetranychus cinnabarinus. Nature of the experiment: Acaricidal activity against larvae of Tetranychus cinnabarinus (carmine spider mite) in sieva bean leaves assessed as mortality at 2.5 mg/kg at 25 +/-1 degC treated for 3 secs measured after 4 days. The note with it: 96 h.
Experiment [2] has as its system Tetranychus cinnabarinus. As to the kind of experiment: Ratio of mortality against eggs of Tetranychus cinnabarinus (carmine spider mite) to mortality against larvae of carmine spider mite.
Experiment [3] has as its system Tetranychus cinnabarinus. As to the kind of experiment: Acaricidal activity against eggs of Tetranychus cinnabarinus (carmine spider mite) in sieva bean leaves assessed as mortality at 0.25 mg/kg at 25 +/-1 degC treated for 3 secs measured after 4 days. The following applies: 96 h.
For experiment [4], the system named is Tetranychus cinnabarinus. As to the kind of experiment: Acaricidal activity against larvae of Tetranychus cinnabarinus (carmine spider mite) in sieva bean leaves assessed as mortality at 10 mg/kg at 25 +/-1 degC treated for 3 secs measured after 4 days. The following applies: 96 h.
In experiment [5] the test system is Tetranychus cinnabarinus. As to the kind of experiment: Acaricidal activity against larvae of Tetranychus cinnabarinus (carmine spider mite) in sieva bean leaves assessed as mortality at 5 mg/kg at 25 +/-1 degC treated for 3 secs measured after 4 days. The following applies: 96 h.
Experiment [6] deals with Tetranychus cinnabarinus. As to the kind of experiment: Acaricidal activity against eggs of Tetranychus cinnabarinus (carmine spider mite) in sieva bean leaves assessed as mortality at 0.1 mg/kg at 25 +/-1 degC treated for 3 secs measured after 4 days. The note with it: 96 h.
Another experiment deals with Helicoverpa armigera. As to the kind of experiment: Stomach toxicity against third-instar larval stage of Helicoverpa armigerain compound-pretreated corn leaves assessed as mortality at 600 mg/kg at 25 +/-1 degC after 4 days by leaf-dip method. Put shortly: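 Leaf-dip assay on cotton bollworm. Corn leaves were dipped in test solution and air-dried. The treated pieces were placed individually into 24-hole boxes. Run at 25 ± 1 °C.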

Experiment [7] has as its system Mythimna separata. As to the kind of experiment: Stomach toxicity against fourth-instar larval stage of Mythimna separata (Oriental armyworm) in compound-pretreated corn leaves assessed as mortality at 600 mg/kg at 25 +/-1 degC after 4 days. Put shortly: (§1)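 Foliar application to oriental armyworm. Single corn leaves were laid on moistened filter paper in Petri dishes. Bioassays were run at 25 ± 1 °C.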

Experiment [8] relates to Tetranychus cinnabarinus. Nature of the experiment: Acaricidal activity against eggs of Tetranychus cinnabarinus (carmine spider mite) in sieva bean leaves assessed as mortality at 25 +/-1 degC treated for 3 secs measured after 4 days.
The subject of experiment [9] is Tetranychus cinnabarinus. Nature of the experiment: Acaricidal activity against eggs of Tetranychus cinnabarinus (carmine spider mite) in sieva bean leaves assessed as mortality at 0.05 mg/kg at 25 +/-1 degC treated for 3 secs measured after 4 days. The following applies: 96 h.
The subject of experiment [10] is Tetranychus cinnabarinus. As to the kind of experiment: Acaricidal activity against eggs of Tetranychus cinnabarinus (carmine spider mite) in sieva bean leaves assessed as mortality at 0.5 mg/kg at 25 +/-1 degC treated for 3 secs measured after 4 days. The note with it: 96 h.
Experiment [11] concerns Tetranychus cinnabarinus. As to the kind of experiment: Acaricidal activity against eggs of Tetranychus cinnabarinus (carmine spider mite) in sieva bean leaves assessed as mortality at 1 mg/kg at 25 +/-1 degC treated for 3 secs measured after 4 days. The following applies: 96 h.
The subject of experiment [12] is Tetranychus cinnabarinus. As to the kind of experiment: Toxicity ratio of spiromesifen LC50 to compound LC50 for eggs of Tetranychus cinnabarinus (carmine spider mite) treated for 3 secs measured after 4 days.
The test system of experiment [13] is Tetranychus cinnabarinus. As to the kind of experiment: Acaricidal activity against eggs of Tetranychus cinnabarinus (carmine spider mite) in sieva bean leaves assessed as mortality at 2.5 mg/kg at 25 +/-1 degC treated for 3 secs measured after 4 days. The following applies: 96 h.
For experiment [14], the system named is Tetranychus cinnabarinus. Nature of the experiment: Acaricidal activity against eggs of Tetranychus cinnabarinus (carmine spider mite) in sieva bean leaves assessed as mortality at 5 mg/kg at 25 +/-1 degC treated for 3 secs measured after 4 days. The following applies: 96 h.
The subject of another experiment is Ostrinia nubilalis. As to the kind of experiment: Stomach toxicity against third-instar larval stage of Ostrinia nubilalis (European corn borer) in corn leaves assessed as mortality at 600 mg/kg at 25 +/-1 degC treated for 3-5 secs before larval infestation after 4 days by leaf-dip method. The following applies: 96 h. Put shortly: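 Corn leaf disks (about 5 cm) were dipped for 3–5 s and air-dried. Each disk was placed in a 7 cm glass vessel with 10 third-instar corn borer larvae. Percentage mortality was scored 4 days after treatment. Controls were acetone-treated leaves. Run at 25 ± 1 °C.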

For experiment [15], the system named is Mythimna separata. Nature of the experiment: Stomach toxicity against fourth-instar larval stage of Mythimna separata (Oriental armyworm) in compound-pretreated corn leaves assessed as mortality at 100 mg/kg at 25 +/-1 degC after 4 days. An outline of the steps:
as §1

For experiment [16], the system named is Tetranychus cinnabarinus. Nature of the experiment: Acaricidal activity against larvae of Tetranychus cinnabarinus (carmine spider mite) in sieva bean leaves assessed as mortality at 1 mg/kg at 25 +/-1 degC treated for 3 secs measured after 4 days. The following applies: 96 h.
Experiment [17] relates to Tetranychus cinnabarinus. Nature of the experiment: Acaricidal activity against larvae of Tetranychus cinnabarinus (carmine spider mite) in sieva bean leaves assessed as mortality at 0.5 mg/kg at 25 +/-1 degC treated for 3 secs measured after 4 days. The note with it: 96 h.
A further experiment deals with Plutella xylostella. As to the kind of experiment: Stomach toxicity against third-instar larval stage of Plutella xylostella (diamondback moth) in cabbage leaves assessed as mortality at 200 mg/kg at 25 +/-1 degC treated for 3 secs before larval infestation after 4 days by leaf-dip method. The following applies: 96 h. Put shortly: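 Cabbage leaf disks (6 cm × 2 cm) were dipped in test solution for 3 s and air-dried. Each disk was placed in a glass tube and given seven third-instar diamondback moth larvae. Percentage mortality was scored after 4 days. Controls were water and dimethylformamide. Each treatment was done three times at 25 ± 1 °C.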

Experiment [18] relates to Mythimna separata. As to the kind of experiment: Stomach toxicity against fourth-instar larval stage of Mythimna separata (Oriental armyworm) in compound-pretreated corn leaves assessed as mortality at 50 mg/kg at 25 +/-1 degC after 4 days. Put shortly: as §1

On to `Cc1cc(C)c(C2=C(OC(=O)C(=O)N(C(C)C)C(C)C)C3(CCCC3)OC2=O)c(C)c1`, for which the mortality (commonly the percentage killed) at 2.5 mg/kg in the experiment with Tetranychus cinnabarinus [1] was 40%; with Tetranychus cinnabarinus [13], 100%. In addition, in the experiment on Tetranychus cinnabarinus [2], the Ratio is reported as 25. Also, in the experiment with Tetranychus cinnabarinus [3], the mortality at 0.25 mg/kg was 80%. For the same compound, the mortality at 10 mg/kg in the experiment with Tetranychus cinnabarinus [4] was found to be 100%. Also, the results for the mortality at 5 mg/kg in the experiment on Tetranychus cinnabarinus [5] and in the experiment on Tetranychus cinnabarinus [14] were 80% and 100%, respectively. In the experiment with Tetranychus cinnabarinus [6], the mortality at 0.1 mg/kg was determined as 40%. Moreover, the mortality at 600 mg/kg in the experiment with Helicoverpa armigera turned out to be 40%; in the experiment with Mythimna separata [7], 50%; in the experiment on Ostrinia nubilalis it was 80%. The LC50 with Tetranychus cinnabarinus [8] was 0.1147 mg/kg. Moreover, the mortality at 0.05 mg/kg in the experiment on Tetranychus cinnabarinus [9] turned out to be 10%. The mortality at 0.5 mg/kg in the experiment with Tetranychus cinnabarinus [10] came out at 100%. Further, the mortality at 1 mg/kg with Tetranychus cinnabarinus [11] turned out to be 100%. Moreover, in the experiment with Tetranychus cinnabarinus [12], the RatioLC50 is reported as 1.4.

For the compound `Cc1cc(C)c(C2=C(OC(=O)C(=O)N3CCCCC3)C3(CCCC3)OC2=O)c(C)c1`, the results for the mortality at 2.5 mg/kg in the experiment with Tetranychus cinnabarinus [1] and in the experiment with Tetranychus cinnabarinus [13] were 70% and 100%, respectively. The Ratio with Tetranychus cinnabarinus [2] was 25. Besides, the mortality at 0.25 mg/kg in the experiment with Tetranychus cinnabarinus [3] was found to be 100%. For the same compound, the mortality at 10 mg/kg in the experiment on Tetranychus cinnabarinus [4] stood at 100%. The mortality at 5 mg/kg in the experiment on Tetranychus cinnabarinus [5] was determined as 90%; with Tetranychus cinnabarinus [14], 100%. Moreover, in the experiment with Tetranychus cinnabarinus [6], the mortality at 0.1 mg/kg was 60%. In addition, the figures for the mortality at 600 mg/kg in the experiment on Helicoverpa armigera, in the experiment on Mythimna separata [7] and in the experiment with Ostrinia nubilalis were 30%, 40% and 40%, respectively. The LC50 with Tetranychus cinnabarinus [8] stood at 0.0675 mg/kg. In addition, the mortality at 0.05 mg/kg with Tetranychus cinnabarinus [9] turned out to be 30%. Also, the mortality at 0.5 mg/kg in the experiment on Tetranychus cinnabarinus [10] stood at 100%. The mortality at 1 mg/kg with Tetranychus cinnabarinus [11] turned out to be 100%. For the same compound, the RatioLC50 in the experiment on Tetranychus cinnabarinus [12] turned out to be 2.3.

In the case of `Cc1cc(C)c(C2=C(OC(=O)CC(C)(C)C)C3(CCCC3)OC2=O)c(C)c1` [SPIROMESIFEN], the mortality at 2.5 mg/kg in the experiment with Tetranychus cinnabarinus [1] and in the experiment with Tetranychus cinnabarinus [13] was 100% throughout. In addition, the mortality at 100 mg/kg in the experiment with Mythimna separata [15] came to 100%. The mortality at 0.25 mg/kg with Tetranychus cinnabarinus [3] was 60%. Also, the mortality at 10 mg/kg in the experiment on Tetranychus cinnabarinus [4] was 100%. Further, the mortality at 1 mg/kg in the experiment on Tetranychus cinnabarinus [16] and in the experiment on Tetranychus cinnabarinus [11] was 90% throughout. Besides, the mortality at 5 mg/kg with Tetranychus cinnabarinus [5] and with Tetranychus cinnabarinus [14] was 100% in each case. Moreover, the mortality at 0.1 mg/kg in the experiment with Tetranychus cinnabarinus [6] was 20%. The mortality at 600 mg/kg was 50% with Helicoverpa armigera and 60% with Ostrinia nubilalis. The mortality at 0.5 mg/kg in the experiment on Tetranychus cinnabarinus [17] and in the experiment on Tetranychus cinnabarinus [10] was 90% in each case. In addition, in the experiment with Tetranychus cinnabarinus [8], the LC50 came to 0.1567 mg/kg. The mortality at 0.05 mg/kg in the experiment on Tetranychus cinnabarinus [9] was 0%. For the same compound, the mortality at 200 mg/kg in the experiment on Plutella xylostella came out at 70%. The RatioLC50 in the experiment with Tetranychus cinnabarinus [12] came to 1. In the experiment on Mythimna separata [18], the mortality at 50 mg/kg was 60%.
